Paper PMC9050161 (RSC Advances, 2020)

Assays:
[1] = biological target: CYP3A5 (Homo sapiens, UniProt P20815); test: Inhibition of CYP3A5; format: biochemical; conditions: PI-103 1, 10 and 100 μM
Method in brief: (§1)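 Recombinant human CYPs at 0.05 mg mL−1 protein, each with its probe substrate near Km: ethoxyresorufin 1 μM (CYP1A1), phenacetin 100 μM (CYP1A2), nifedipine 40 μM (CYP3A4, 3A5). Incubated at 37 °C without (control) or with test compound at 1, 10 and 100 μM. Supernatant analysed by UHPLC-TQD-MS; activity relative to control; triplicate.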

[2] = biological target: CYP3A4 (Homo sapiens, UniProt P08684); test: Inhibition of CYP3A4; format: biochemical; conditions: PI-103 1, 10 and 100 μM
Chain of CYP3A4 (P08684 whole entry): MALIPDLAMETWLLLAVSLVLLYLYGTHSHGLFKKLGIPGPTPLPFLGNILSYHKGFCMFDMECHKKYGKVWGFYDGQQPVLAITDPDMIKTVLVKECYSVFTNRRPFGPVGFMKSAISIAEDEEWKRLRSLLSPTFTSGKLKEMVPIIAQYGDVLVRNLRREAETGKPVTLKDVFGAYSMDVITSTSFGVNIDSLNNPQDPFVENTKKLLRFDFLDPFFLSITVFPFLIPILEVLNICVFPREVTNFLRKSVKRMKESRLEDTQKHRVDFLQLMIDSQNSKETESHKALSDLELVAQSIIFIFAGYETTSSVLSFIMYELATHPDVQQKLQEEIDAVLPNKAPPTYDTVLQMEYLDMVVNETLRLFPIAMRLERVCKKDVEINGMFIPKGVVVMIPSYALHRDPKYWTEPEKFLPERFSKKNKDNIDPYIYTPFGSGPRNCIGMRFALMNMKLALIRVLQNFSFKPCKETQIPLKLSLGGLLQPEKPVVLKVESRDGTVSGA
Method in brief: as §1

[3] = biological target: UGT1A1 (Homo sapiens, UniProt P22309); test: Inhibition of UGT1A1; format: biochemical; conditions: PI-103 1, 10 and 100 μM
Method in brief: (§2)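 Recombinant human UGTs screened with probe substrates: β-estradiol for UGT1A1, propofol for 1A9, and 4-methylumbelliferone for 1A3, 1A6, 1A7, 1A8, 1A10, 2B4, 2B7, 2B10, 2B15 and 2B17. Incubated at 37 °C without (control) or with test compound at 1, 10 or 100 μM. Glucuronide formation measured relative to control; triplicate.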

[4] = biological target: UGT2B10 (Homo sapiens, UniProt P36537); test: Inhibition of UGT2B10; format: biochemical; conditions: PI-103 1, 10 and 100 μM
Chain of UGT2B10 (P36537 24-528): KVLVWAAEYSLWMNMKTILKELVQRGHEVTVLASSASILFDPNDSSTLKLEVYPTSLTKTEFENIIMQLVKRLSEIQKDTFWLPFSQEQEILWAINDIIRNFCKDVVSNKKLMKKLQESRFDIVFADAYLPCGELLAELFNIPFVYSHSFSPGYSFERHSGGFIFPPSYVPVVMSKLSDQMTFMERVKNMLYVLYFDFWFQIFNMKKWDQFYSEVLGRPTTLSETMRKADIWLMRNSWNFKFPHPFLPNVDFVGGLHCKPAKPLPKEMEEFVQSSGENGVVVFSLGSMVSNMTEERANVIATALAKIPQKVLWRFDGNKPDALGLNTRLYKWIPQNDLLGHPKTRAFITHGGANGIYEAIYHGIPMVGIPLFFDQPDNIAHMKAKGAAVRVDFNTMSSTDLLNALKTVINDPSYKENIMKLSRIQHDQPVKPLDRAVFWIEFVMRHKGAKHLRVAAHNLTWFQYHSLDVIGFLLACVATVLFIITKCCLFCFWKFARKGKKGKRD
Method in brief: as §2

[5] = system: normal hematopoietic progenitors; conditions: cited from earlier work
[6] = system: DNA-PK; conditions: cited from earlier work
[7] = biological target: T1, CYP1A2 (Homo sapiens, UniProt P05177); test: Inhibition of CYP1A2; format: biochemical
T1 sequence (P05177 1-516): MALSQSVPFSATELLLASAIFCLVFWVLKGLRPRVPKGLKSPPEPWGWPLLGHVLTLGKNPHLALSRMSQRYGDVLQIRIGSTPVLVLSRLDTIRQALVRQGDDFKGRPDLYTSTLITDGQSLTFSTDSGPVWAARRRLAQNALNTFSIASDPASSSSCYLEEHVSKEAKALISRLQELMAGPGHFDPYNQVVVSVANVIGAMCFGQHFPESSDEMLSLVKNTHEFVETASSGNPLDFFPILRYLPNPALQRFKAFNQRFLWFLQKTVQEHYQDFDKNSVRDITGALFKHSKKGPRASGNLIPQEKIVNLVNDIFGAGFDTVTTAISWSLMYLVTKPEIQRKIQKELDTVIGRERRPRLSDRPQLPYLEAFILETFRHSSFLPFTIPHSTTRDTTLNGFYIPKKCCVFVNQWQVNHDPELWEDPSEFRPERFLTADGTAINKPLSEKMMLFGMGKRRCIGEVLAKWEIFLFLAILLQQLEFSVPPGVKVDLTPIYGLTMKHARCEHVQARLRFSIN
Method in brief: as §1

[8] = biological target: UGT1A4 (Homo sapiens, UniProt P22310); test: Activation of UGT1A4; format: biochemical
Chain of UGT1A4 (P22310 29-534): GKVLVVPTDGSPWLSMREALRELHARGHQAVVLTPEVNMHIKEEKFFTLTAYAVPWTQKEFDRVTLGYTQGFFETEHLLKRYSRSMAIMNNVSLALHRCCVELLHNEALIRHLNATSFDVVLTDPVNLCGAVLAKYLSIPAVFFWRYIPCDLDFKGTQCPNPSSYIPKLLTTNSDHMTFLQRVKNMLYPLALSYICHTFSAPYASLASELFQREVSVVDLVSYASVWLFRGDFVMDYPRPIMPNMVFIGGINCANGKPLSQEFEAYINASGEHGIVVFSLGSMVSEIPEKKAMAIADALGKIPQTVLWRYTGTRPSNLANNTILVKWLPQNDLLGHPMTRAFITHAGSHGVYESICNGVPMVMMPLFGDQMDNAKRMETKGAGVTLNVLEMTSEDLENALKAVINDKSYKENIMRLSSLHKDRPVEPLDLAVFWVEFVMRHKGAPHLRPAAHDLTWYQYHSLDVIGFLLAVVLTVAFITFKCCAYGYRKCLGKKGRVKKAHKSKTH
Method in brief: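 Recombinant human UGT1A4 with trifluoperazine (TFP) as substrate for N-glucuronidation, at various TFP concentrations with or without test compound. Triplicate. Data fitted to a mechanistic two-site model assuming a reaction site and an allosteric site.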

[9] = biological target: MRP1 (Homo sapiens, UniProt P33527); test: M2 excretion in HeLa1A9 cells after shRNA knock-down of MRP1; format: cell-based; conditions: MRP1 partially silenced
Chain of MRP1 (P33527 whole entry): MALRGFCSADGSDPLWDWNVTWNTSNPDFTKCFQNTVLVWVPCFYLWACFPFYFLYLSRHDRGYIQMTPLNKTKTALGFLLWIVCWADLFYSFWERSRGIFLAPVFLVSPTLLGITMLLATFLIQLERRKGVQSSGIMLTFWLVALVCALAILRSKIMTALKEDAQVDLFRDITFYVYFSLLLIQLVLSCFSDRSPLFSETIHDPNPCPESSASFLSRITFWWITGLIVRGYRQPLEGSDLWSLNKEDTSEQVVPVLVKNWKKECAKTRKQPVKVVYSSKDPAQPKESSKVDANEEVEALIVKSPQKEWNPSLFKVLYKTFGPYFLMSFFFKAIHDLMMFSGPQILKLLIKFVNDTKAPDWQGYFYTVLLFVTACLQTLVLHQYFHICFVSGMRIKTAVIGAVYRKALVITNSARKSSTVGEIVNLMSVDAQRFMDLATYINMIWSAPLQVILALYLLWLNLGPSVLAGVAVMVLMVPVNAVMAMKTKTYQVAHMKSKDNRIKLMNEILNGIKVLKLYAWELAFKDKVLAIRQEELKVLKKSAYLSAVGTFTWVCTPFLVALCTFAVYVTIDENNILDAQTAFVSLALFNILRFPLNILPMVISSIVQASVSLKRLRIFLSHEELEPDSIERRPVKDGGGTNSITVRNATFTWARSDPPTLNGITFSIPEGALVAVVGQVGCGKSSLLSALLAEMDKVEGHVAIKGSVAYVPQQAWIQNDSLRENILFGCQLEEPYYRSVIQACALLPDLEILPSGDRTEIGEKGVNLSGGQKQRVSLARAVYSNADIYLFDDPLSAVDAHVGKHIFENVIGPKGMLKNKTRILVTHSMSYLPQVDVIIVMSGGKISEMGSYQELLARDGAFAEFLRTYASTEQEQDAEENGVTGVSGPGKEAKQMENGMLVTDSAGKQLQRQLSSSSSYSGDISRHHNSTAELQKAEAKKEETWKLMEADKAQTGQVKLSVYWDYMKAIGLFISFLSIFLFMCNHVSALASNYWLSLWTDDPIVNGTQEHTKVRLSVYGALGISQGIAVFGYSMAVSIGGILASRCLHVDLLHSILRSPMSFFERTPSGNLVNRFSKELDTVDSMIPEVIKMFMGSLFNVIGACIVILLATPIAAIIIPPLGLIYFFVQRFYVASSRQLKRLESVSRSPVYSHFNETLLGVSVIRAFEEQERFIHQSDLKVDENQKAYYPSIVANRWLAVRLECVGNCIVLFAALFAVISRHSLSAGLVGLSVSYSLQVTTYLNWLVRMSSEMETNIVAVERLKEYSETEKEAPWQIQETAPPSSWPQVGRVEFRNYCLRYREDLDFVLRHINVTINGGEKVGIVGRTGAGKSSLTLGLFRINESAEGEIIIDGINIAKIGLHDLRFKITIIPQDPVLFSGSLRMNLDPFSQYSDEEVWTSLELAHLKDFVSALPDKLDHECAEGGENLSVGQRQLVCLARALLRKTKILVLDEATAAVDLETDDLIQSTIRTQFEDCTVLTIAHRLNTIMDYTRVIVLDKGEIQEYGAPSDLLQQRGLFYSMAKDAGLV
Method in brief: (§3)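 shRNA plasmid against BCRP, MRP1, MRP3 or MRP4 transfected into UGT1A9-expressing HeLa cells, then exposed to 5 μM test compound in HBSS. Medium sampled at 30–120 min with replacement; cells collected at 120 min. UHPLC gave extracellular and intracellular glucuronide, excretion rate, efflux clearance (excretion rate/intracellular concentration) and fraction metabolized (fmet), each compared with control. Triplicate.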

[10] = biological target: MRP3 (Homo sapiens, UniProt O15438); test: M2 excretion in HeLa1A9 cells after shRNA knock-down of MRP3; format: cell-based; conditions: MRP3 silenced, p > 0.05
Chain of MRP3 (O15438 whole entry): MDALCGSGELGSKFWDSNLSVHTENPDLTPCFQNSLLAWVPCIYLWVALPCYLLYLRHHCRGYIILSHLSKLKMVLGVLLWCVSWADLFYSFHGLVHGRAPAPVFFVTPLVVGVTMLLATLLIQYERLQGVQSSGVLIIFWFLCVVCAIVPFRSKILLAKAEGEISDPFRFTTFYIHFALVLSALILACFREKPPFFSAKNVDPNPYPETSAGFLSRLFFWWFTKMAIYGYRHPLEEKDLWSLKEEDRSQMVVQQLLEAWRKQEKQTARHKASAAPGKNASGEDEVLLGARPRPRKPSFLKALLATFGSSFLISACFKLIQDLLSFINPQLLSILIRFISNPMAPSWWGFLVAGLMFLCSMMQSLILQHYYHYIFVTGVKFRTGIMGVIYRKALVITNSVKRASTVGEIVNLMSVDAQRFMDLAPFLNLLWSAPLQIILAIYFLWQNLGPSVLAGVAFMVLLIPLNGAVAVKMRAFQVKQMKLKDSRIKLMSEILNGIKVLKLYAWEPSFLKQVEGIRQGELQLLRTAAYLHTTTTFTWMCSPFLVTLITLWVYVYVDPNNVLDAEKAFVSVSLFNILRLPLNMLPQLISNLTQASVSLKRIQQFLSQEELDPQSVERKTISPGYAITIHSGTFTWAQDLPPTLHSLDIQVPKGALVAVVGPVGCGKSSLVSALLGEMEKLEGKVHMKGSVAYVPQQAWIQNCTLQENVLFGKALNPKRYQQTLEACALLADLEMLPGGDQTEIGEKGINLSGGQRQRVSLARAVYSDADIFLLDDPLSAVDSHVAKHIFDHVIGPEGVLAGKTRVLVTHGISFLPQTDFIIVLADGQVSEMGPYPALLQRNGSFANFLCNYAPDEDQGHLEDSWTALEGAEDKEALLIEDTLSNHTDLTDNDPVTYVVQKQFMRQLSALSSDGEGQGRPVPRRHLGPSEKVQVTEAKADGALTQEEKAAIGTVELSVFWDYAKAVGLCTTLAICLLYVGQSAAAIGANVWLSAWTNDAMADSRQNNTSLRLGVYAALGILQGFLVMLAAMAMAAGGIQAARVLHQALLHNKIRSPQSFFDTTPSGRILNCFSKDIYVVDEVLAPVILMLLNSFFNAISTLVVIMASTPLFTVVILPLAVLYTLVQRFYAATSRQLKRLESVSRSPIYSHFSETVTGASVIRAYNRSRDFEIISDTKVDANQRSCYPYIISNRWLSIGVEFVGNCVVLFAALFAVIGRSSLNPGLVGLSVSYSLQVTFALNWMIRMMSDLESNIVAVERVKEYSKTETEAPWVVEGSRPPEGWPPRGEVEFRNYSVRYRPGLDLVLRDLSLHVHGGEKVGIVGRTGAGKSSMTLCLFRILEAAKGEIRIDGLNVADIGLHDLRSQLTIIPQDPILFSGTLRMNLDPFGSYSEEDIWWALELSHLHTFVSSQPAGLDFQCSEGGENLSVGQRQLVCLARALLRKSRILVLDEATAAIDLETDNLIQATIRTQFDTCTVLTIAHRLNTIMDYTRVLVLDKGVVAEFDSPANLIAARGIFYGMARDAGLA
Method in brief: as §3

[11] = biological target: T2, UGT1A7 (Homo sapiens, UniProt Q9HAW7); test: Inhibition of UGT1A7; format: biochemical
T2 sequence (Q9HAW7 26-530): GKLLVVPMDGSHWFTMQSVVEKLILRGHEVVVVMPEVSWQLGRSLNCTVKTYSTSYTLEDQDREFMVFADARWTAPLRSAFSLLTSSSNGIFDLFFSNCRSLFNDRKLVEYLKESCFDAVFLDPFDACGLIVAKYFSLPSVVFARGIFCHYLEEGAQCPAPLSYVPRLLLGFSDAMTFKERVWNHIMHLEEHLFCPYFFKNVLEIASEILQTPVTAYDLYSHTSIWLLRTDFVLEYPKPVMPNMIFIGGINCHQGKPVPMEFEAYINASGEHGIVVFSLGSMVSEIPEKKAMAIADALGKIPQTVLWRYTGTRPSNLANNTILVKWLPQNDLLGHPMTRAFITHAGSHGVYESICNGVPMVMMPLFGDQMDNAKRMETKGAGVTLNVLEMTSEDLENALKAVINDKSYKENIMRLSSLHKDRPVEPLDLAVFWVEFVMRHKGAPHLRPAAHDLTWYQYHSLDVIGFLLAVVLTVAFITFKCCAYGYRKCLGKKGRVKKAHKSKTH
Method in brief: as §2

[12] = biological target: UGT1A6 (Homo sapiens, UniProt P19224); test: Inhibition of UGT1A6; format: biochemical
Method in brief: as §2

[13] = system: mice; conditions: cited from earlier work
[14] = biological target: CYP1A1 (Homo sapiens, UniProt P04798); test: Inhibition of CYP1A1; format: biochemical
Chain of CYP1A1 (P04798 whole entry): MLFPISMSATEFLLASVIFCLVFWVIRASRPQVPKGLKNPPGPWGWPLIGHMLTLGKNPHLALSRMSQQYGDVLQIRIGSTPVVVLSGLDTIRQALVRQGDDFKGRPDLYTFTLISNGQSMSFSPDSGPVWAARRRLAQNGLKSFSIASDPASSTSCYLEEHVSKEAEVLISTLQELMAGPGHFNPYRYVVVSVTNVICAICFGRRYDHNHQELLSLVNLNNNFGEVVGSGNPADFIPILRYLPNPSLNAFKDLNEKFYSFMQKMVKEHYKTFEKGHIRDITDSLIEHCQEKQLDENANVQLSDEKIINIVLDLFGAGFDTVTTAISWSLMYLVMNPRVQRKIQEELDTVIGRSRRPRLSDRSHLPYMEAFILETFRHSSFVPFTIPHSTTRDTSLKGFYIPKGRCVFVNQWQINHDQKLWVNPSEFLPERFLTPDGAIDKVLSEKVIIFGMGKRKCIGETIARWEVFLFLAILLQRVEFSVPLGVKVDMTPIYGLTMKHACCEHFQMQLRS
Method in brief: as §1

[15] = system: p110α; conditions: cited from earlier work

Oc1cccc(-c2nc(N3CCOCC3)c3oc4ncccc4c3n2)c1 [PI-103]
inhibitory effect [1]: negligible or weak | inhibitory effect [2]: negligible or weak | inhibitory effect [3]: negligible | inhibitory effect [4]: negligible | impact on normal hematopoietic progenitors [5]: little impact | IC50 [6]: […] | IC50 [7]: 0.37 ± 0.04 µM | Ki [7]: 0.38 ± 0.03 µM | residual activity ([7]; CYP1A2, 100 μM PI-103): 8.63 % of the negative control | Type of inhibition ([7]; CYP1A2, phenacetin): Noncompetitive | Ki [8]: 13.8 µM | maximal rate change (activation of UGT1A4) ([8]; TFP-N-glucuronidation): 1.6 fold | reduction in fmet value [9]: 29.2% | alteration in fmet value of PI-103 [10]: 9.2% | IC50 [11]: 6.25 ± 0.84 µM | Ki [11]: 5.64 ± 0.6 µM | Type of inhibition ([11]; UGT1A7, 4-MU): Noncompetitive | IC50 [12]: 168 ± 15.3 µM | toxicity in mice [13]: little toxicity | IC50 [14]: 16.8 ± 1.76 µM | residual activity ([14]; CYP1A1, 100 μM PI-103): 21.39 % of the negative control | IC50 [15]: […]
